The record followed here is ChEMBL document CHEMBL4765368, “Structure guided design and synthesis of furyl thiazolidinedione derivatives as inhibitors of GLUT 1 and GLUT 4, and evaluation of their anti-leukemic potential” (Eur J Med Chem, 2020).

Molecules are shown by their SMILES. The source made the active and inactive calls. No cut-off for these calls is given here. A value given as a limit tells only on which side of the number the result lay.

The nature of series [1]: Cytotoxicity against human WBC assessed as cell viability at higher concentration measured after 48 hrs by MTT assay relative to control. It counts as tissue-based. In general terms: Formazan colour is commonly taken as a measure of viable cells.
In a further series the test system is MDA-MB-231. Description: Cytotoxicity against human MDA-MB-231 cells assessed as reduction in cell viability measured after 48 hrs by Hoechst 33342/propidium iodide staining based imaging analysis. It counts as functional. Put shortly:
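Cells were seeded at 10,000 per well (HS-27 at 3,000) in 10% FBS RPMI (leukemic lines) or DMEM (MDA-MB-231, HS-27). Compound in DMSO (1% v/v final) at 0.5–100 µM for 48 h. Hoechst 33342 and PI were added 2 h before automated imaging; dead cells were co-stained. Quadruplicates. CC50 was taken by linear interpolation between the two concentrations nearest 50% death.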

Series [2] in a line: Toxicity in SCID mouse assessed as death at 500 mg/kg, ip administered as single dose. It is filed as organism-based. The following applies: in vivo. In short, it runs like this:
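SCID mice aged 8–10 weeks were kept in individually ventilated cages on a 12 h light/dark cycle with autoclaved pellets and water ad libitum.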

The subject of series [3] is CCRF-CEM. Kind of series: Cell cycle arrest in human CCRF-CEM cells assessed as decrease in accumulation at S phase measured after 72 hrs by NIM-DAPI staining based flow cytometry. It counts as functional. Put shortly:
(§1)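 An asynchronous CEM culture was seeded at 100,000 cells/well in 1 mL complete RPMI and exposed to 10, 25 or 50 μM for 72 h. Controls were untreated cells, DMSO and hydrogen peroxide. Cells were pelleted at 262 g, resuspended, and stained with NIM-DAPI, which permeabilizes and stains DNA in one step. About 100,000 events per sample were read by flow cytometry. Triplicates.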

The nature of series [4]: Selectivity index, ratio of IC50 for human WBC to CC50 for human CCRF-CEM cells. In short, it runs like this:
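Donor blood was layered on HiSep and centrifuged at 400×g for 30 min; mononuclear cells were washed and RBC-lysed to give WBCs. WBCs were seeded overnight at 37 °C, 5% CO2, then exposed to 2.5–100 µM for 48 h. MTT was added for 4 h at 37 °C, formazan was dissolved in DMSO and A570 read. The CEM CC50 came from a 48 h Hoechst/PI imaging assay.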

Series [5] is described as follows: Toxicity in SCID mouse assessed as distress at 1000 mg/kg, ip administered as single dose. It counts as organism-based. The following applies: in vivo.
For series [6], the system named is CCRF-CEM. Kind of series: Antitumor activity against human CCRF-CEM cells xenografted in SCID mouse assessed as reduction in tumor growth at 50 mg/kg, ip administered daily for 5 days with 2 days interval for 18 days. The following applies: time 18.0 day. It is filed as functional, organism-based. In short, it runs like this:
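SCID mice aged 8-10 weeks, in individually ventilated cages on a 12 h light/dark cycle, autoclaved pellets and water ad libitum. 1×10^5 CEM cells were injected on the back to form palpable tumors, which were minced and regrafted. Compound given 50 mg/kg i.p. on days 1-5, 8-12 and 15-18. Saline vehicle group; doxorubicin 20 mg/kg i.p. reference group. n=6 per group. Tumor volume by caliper every two days as (width)² x length/2.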
(In xenograft studies the graft and the host belong to different species.)

Series [7] deals with CCRF-CEM. Kind of series: Induction of apoptosis in human CCRF-CEM cells assessed as early apoptotic cells at CC50 measured after 24 hrs by AnnexinV-FITC/propidium iodide staining based flow cytometry analysis relative to control. It is filed as functional. In short, it runs like this: (§2)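 CCRF-CEM cells in RPMI with 10% FBS were seeded in 24-well plates, incubated overnight, given fresh medium, then treated for 24 h. Cells were PBS-washed, spun at 500 g for 5 min at 4 °C, and resuspended in ice-cold binding buffer. They were stained with annexin V-FITC and PI for 15 min on ice in the dark, then read by flow cytometry. Untreated cells were the negative control; triplicates.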
(In general: A flow cytometer gives signals particle by particle.)

A short description of series [8]: Cytotoxicity against human WBC assessed as reduction in cell viability measured after 48 hrs by MTT assay. It is filed as tissue-based. In short, it runs like this:
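WBCs were isolated from donor blood by HiSep density centrifugation, followed by RBC lysis and PBS washes, and held overnight at 37 °C with 5% CO2. Compound at 2.5–100 μM for 48 h. After two PBS washes, MTT was added for 4 h at 37 °C, formazan was dissolved in DMSO, and absorbance was read at 570 nm. IC50 taken from the dose-response curve.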

Series [9] relates to CCRF-CEM. Description: Cell cycle arrest in human CCRF-CEM cells assessed as increase in accumulation at sub-G0/G1 phase measured after 72 hrs by NIM-DAPI staining based flow cytometry. It counts as functional. In short, it runs like this:
as §1

The target of series [10] is T1, Solute carrier family 2, facilitated glucose transporter member 1 (Homo sapiens) (UniProt P11166).
T1 sequence (whole entry): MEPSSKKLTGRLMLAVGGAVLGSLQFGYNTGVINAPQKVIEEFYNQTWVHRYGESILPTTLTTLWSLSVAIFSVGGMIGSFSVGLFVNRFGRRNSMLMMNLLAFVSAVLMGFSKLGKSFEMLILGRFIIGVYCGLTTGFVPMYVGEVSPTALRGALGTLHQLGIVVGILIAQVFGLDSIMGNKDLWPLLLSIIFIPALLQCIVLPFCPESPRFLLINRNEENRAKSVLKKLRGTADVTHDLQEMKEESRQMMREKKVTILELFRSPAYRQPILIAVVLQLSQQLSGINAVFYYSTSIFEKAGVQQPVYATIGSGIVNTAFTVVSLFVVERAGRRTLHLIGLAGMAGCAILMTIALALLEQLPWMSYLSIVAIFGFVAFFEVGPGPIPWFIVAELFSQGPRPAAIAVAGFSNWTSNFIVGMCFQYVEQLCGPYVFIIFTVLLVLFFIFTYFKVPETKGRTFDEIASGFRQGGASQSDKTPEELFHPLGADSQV
Description: Inhibition of GLUT1 in human CCRF-CEM cells assessed as decrease in CDK2 phosphorylation at 10 uM measured after 6 hrs by Western blot analysis. It counts as cell-based. In short, it runs like this: (§3)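 CEM cells were treated with 10 µM for 6 h. Untreated cells were the negative control and staurosporine the positive control. Cells were washed with cold PBS, lysed in Laemmli buffer with protease inhibitors, sonicated and quantified. Blots were blocked 45 min in PBS-Tween-5% milk, with primary antibody 3 h and secondary 1 h at room temperature.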

In series [11] the test system is CCRF-CEM. Kind of series: Induction of apoptosis in human CCRF-CEM cells assessed as live cells at CC50 measured after 24 hrs by AnnexinV-FITC/propidium iodide staining based flow cytometry analysis (reference value: 92.15%). It is filed as functional. In short, it runs like this: as §2
The target of series [12] is T1, Solute carrier family 2, facilitated glucose transporter member 1 (Homo sapiens). Description: Inhibition of GLUT1 in human CCRF-CEM cells assessed as decrease in mTOR phosphorylation at 10 uM measured after 6 hrs by Western blot analysis. It is filed as cell-based. Put shortly: as §3
For the next series, the species on record is Homo sapiens. Description: Selectivity ratio of IC50 for inhibition of transport activity of human GLUT4 expressed in hexose transporter deficient W4000fgy1 erg4 yeast cells to IC50 for inhibition of transport activity of human GLUT1 expressed in hexose transporter deficient VW4000fgy1 yeast cells. It counts as cell-based. In short, it runs like this: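 GLUT1 (VW4000fgy1) or GLUT4 (VW4000fgy1erg4) hxt0 yeast were grown on maltose and then glucose and resuspended in PBS pH 7.4 at OD600 ~10. Compound was used at 0.1–100 μM, final 1% DMSO. Uptake of 5 mM 14C-glucose over 10 min was stopped with ice-cold quench buffer, filtered and counted by scintillation. IC50 was taken from dose-response curves of three independent measurements.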

One may read the CC50 as the concentration that lowers cell viability or growth by half. For orientation: IC50 means the concentration that inhibits the measured activity by half. In the case of `O=C(CN1C(=O)S/C(=C/c2ccco2)C1=O)Nc1nc2ccccc2s1`, the Activity in [1] is above 62%; in series [2] it was “Non-Toxic”; with CCRF-CEM [3] it was “Dose-dependent effect”; in series [5] it was “Toxic”; with CCRF-CEM [7], 1.38%; in the series on CCRF-CEM [9], “Dose-dependent effect”. Besides, the Activity with CCRF-CEM [11] was 26.14%. The CC50 in the series with MDA-MB-231 was 45.1 µM. Also, the “Ratio IC50” value in series [4] turned out to be 107. Moreover, the outcome in the series on CCRF-CEM [6] was Active. Moreover, the IC50 in series [8] stood at 187 µM. The inhibition entry in series [10] and in series [12] was “Active” in each case.
For the compound `O=C(CN1C(=O)S/C(=C/c2ccco2)C1=O)Nc1ccc(Cl)c(Cl)c1`, the Ratio IC50 in the series filed under Homo sapiens was 10.
